In ChEMBL document CHEMBL5038608, “Design, synthesis, and biological evaluation of novel pyrrolidinone small-molecule Formyl peptide receptor 2 agonists” (Eur J Med Chem, 2021):
Values after ≈ are worked out from the molar mass of the structure shown. Active and inactive are the calls of the source. No cut-off for these calls is given here.

Legend:
[1] = Kinetic solubility of compound in PBS at pH 7.4 by UV-VIS absorption spectrophotometry analysis; format: physicochemical; conditions: for solubility kinetic: PBS, read-out: Kinetic_solubility
Procedure, shortened: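 A 10 mM DMSO stock was diluted into PBS pH 7.4 at a target of 200 µM (final PBS:DMSO 98:2), in triplicate. Agitated 500 rpm for 90 min, then filtered. Filtrate diluted to PBS:DMSO 80:20 and its UV absorbance compared against a 200–6.75 µM standard series to give the concentration remaining in solution.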

[2] = target: T1, N-formyl peptide receptor 2 (Homo sapiens, UniProt P25090); test: Agonist activity at FPRL1 (unknown origin) expressed in CHO-K1 cells assessed as increase in calcium mobilization incubated for 2.5 hrs by cellular based FLIPR assay; format: functional, cell-based
T1 sequence (P25090 whole entry): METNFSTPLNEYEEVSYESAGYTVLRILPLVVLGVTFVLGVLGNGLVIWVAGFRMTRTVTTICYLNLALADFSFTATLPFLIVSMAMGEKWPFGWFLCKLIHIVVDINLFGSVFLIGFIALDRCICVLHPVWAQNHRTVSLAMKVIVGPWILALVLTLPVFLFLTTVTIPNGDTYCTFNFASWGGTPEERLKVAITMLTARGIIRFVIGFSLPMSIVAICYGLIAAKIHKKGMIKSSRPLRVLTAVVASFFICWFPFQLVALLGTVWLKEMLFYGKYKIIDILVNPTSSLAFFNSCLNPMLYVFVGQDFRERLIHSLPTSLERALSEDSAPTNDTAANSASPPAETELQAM
Procedure, shortened: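 CHO-K1 cells overexpressing hFPR2, plated at 20,000 cells/well in F-12 with 10% FBS and held overnight at 37 °C. Loaded with FLIPR Calcium 6 dye for 2 h at 37 °C, then 30 min at RT in the dark. Compounds were half-log serially diluted from 10 mM stocks in HBSS/20 mM HEPES. Cytosolic Ca2+ rise read on FLIPR Tetra. WKYMVm served as control.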

[3] = target: T2, N-formyl peptide receptor 2 (Homo sapiens) (UniProt P25090); test: Agonist activity at FPRL1 (unknown origin) expressed in CHO-K1 cells assessed as increase in calcium mobilization […] incubated for 2.5 hrs by cellular based FLIPR assay; format: functional, cell-based
T2 sequence (whole entry): T1 sequence (P25090 whole entry)
Procedure, shortened: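 CHO-K1 cells overexpressing human FPR2 (PathHunter FPRL1 line), plated at 20,000/well in F-12 with 10% FBS and held 1 h RT, then overnight at 37 °C. Calcium 6 dye loaded 2 h at 37 °C, then 30 min RT in the dark. Compounds were half-log serially diluted from 10 mM stocks in HBSS with 20 mM HEPES. Cytosolic Ca2+ rise read on FLIPR Tetra.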

[4] = target: T2, N-formyl peptide receptor 2 (Homo sapiens); test: Agonist activity at FPRL1 (unknown origin) expressed in CHO-K1 cells assessed as stimulation of beta-arrestin recruitment […] incubated for 150 mins by beta-galactosidase based PathHunter assay; format: functional, cell-based
Procedure, shortened: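 PathHunter CHO-K1 FPRL1 cells carry complementing β-galactosidase fragments. Plated at 5000/well, held 1 h RT, then overnight at 37 °C. Compounds were half-log serially diluted from 10 mM stocks in PBS. Stimulation 150 min at 37 °C; W-peptide (WKYMVm, 100 nM) was the high control. Detection reagent added for 60 min RT in the dark, with chemiluminescence read-out.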

[5] = Distribution coefficient, logD of compound at pH 7.4 by shake flask method based LC-MS/MS analysis; format: physicochemical; conditions: octanol/water
Procedure, shortened: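 Shake-flask method: compound diluted from 10 mM DMSO stock into equal volumes of octanol and PBS, final concentration 100 µM. Shaken 12 h, then centrifuged. Both layers analysed in triplicate by LC-MS/MS (MRM, C8 UPLC). LogD = log10 of the octanol/buffer peak-area ratio.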

[6] = target: T1, N-formyl peptide receptor 2; test: Agonist activity at FPRL1 (unknown origin) expressed in CHO-K1 cells assessed as stimulation of beta-arrestin recruitment incubated for 150 mins by beta-galactosidase based PathHunter assay; format: functional, cell-based
Procedure, shortened: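 PathHunter CHO-K1 FPRL1 cells expressing β-gal enzyme-fragment complementation, 5000 cells/well, held overnight at 37 °C. Stimulated with half-log serial dilutions of compounds (10 mM stocks in PBS) for 150 min at 37 °C. High control was WKYMVm at 100 nM. Detection reagent added for 60 min at RT in the dark, then chemiluminescence read.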

[7] = Microsomal stability in human liver microsomes assessed as half life at 1 uM preincubated for 5 mins followed by NADPH regenerating system addition measured after 30 mins by LC-MS/MS analysis; format: ADME, Microsome; conditions: t1/2, time 35 min
Procedure, shortened: (§1)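 Human or mouse liver microsomes (0.2 mg/mL protein) with compound at 1 µM final, pre-incubated 5 min at 37 °C. Reaction started with NADPH generating solution and agitated at 37 °C, with samples quenched up to 30 min. Centrifuged; supernatant analysed in triplicate by LC-MS.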

[8] = Microsomal stability in mouse liver microsomes assessed as half life at 1 uM preincubated for 5 mins followed by NADPH regenerating system addition measured after 30 mins by LC-MS/MS analysis; format: ADME, Microsome; conditions: t1/2, time 35 min; procedure, shortened: as §1
[9] = filed as agonist, time 0.067 hrs, in the assay text read “measured for 240 s” for “incubated for 2.5 hrs”

O=C(Nc1ccc(Br)cc1)NC1CCN(C2CCNCC2)C1=O (centres undefined)
solubility kinetic [1]: 234 µM (≈ 89.2 µg/mL)
EC50 ([2]; read-out: EC50): 0.23 µM
Emax [3, 9]: 68%
Emax ([4]; filed as agonist): 100%
logD ([5]; read-out: logD): 0.3
EC50 ([6]; read-out: EC50): 1.03 µM

CC(C)(C)OC(=O)N1CCC[C@H](N2CCC(NC(=O)Nc3ccc(Br)cc3)C2=O)C1 (stereo in doubt; 19) [listing 1 of 2 here]
Emax [3, 9]: 71%
Emax ([4]; filed as agonist): 89%

N#Cc1ccc(NC(=O)NC2CCN(c3ccccc3F)C2=O)cc1 (centres undefined)
half-life at 1 µM [7]: 1.42 h
half-life at 1 µM [8]: 2.87 h
EC50 ([2]; read-out: EC50): 15 µM
Emax [3, 9]: 123%
Emax [4]: inactive
logD ([5]; read-out: logD): 2.7
EC50 ([6]; cho-k1): Not Active

COc1ccc(CNC(=O)NC2CCN(c3ccccc3)C2=O)cc1 (centres undefined)
half-life at 1 µM [7]: 5.48 h
half-life at 1 µM [8]: 5.95 h
EC50 ([2]; cho-k1): Not Active
Emax ([3]; time 2.5 hrs): inactive
Emax [4]: inactive
logD ([5]; read-out: logD): 1.99
EC50 ([6]; cho-k1): Not Active

O=C(Nc1ccc(Br)cc1)NC1CCN(c2ccc(F)cc2)C1=O (centres undefined)
half-life at 1 µM [7]: > 6.67 h
half-life at 1 µM [8]: 0.55 h
EC50 ([2]; read-out: EC50): 1.97 µM
logD ([5]; read-out: logD): > 4
EC50 ([6]; read-out: EC50): 0.51 µM

CC(NC(=O)NC1CCN(c2ccccc2)C1=O)c1ccncc1 (centres undefined)
half-life at 1 µM [7]: 6.83 h
EC50 ([2]; cho-k1): Not Active
Emax ([3]; time 2.5 hrs): inactive
Emax [4]: inactive
logD ([5]; read-out: logD): 2
EC50 ([6]; cho-k1): Not Active

O=C(Nc1ccc(Br)cc1)NC1CCN(c2cnn(-c3ccncc3)c2)C1=O (centres undefined)
half-life at 1 µM [7]: 11 h
solubility kinetic [1]: 3 µM (≈ 1.32 µg/mL)
EC50 ([2]; cho-k1): Not Active
Emax ([3]; time 2.5 hrs): inactive
Emax ([4]; filed as agonist): 103%
logD ([5]; read-out: logD): 4.3
EC50 ([6]; read-out: EC50): 3.76 µM

CC1CC(NC(=O)NCc2nccn2C)C(=O)N1c1ccccc1 (centres undefined)
EC50 ([2]; cho-k1): Not Active
Emax ([3]; time 2.5 hrs): inactive
Emax [4]: inactive
logD ([5]; read-out: logD): 1
EC50 ([6]; cho-k1): Not Active

Cn1cc(N2CCC(NC(=O)NCc3cc(F)cc(F)c3)C2=O)cn1 (centres undefined)
half-life at 1 µM [7]: 9.73 h
EC50 ([2]; cho-k1): Not Active
Emax ([3]; time 2.5 hrs): inactive
Emax [4]: inactive
logD ([5]; read-out: logD): 2.1
EC50 ([6]; cho-k1): Not Active

O=C(Nc1ccc(Br)cc1)NC1CCN(C2CCN(Cc3ccccc3)C2)C1=O (stereo in doubt; 17) [listing 1 of 2 here]
Emax [3, 9]: 128%
Emax ([4]; filed as agonist): 100%

O=C(Nc1ccc(Br)cc1)NC1CCN(c2cnn(-c3ccccc3)c2)C1=O (centres undefined)
half-life at 1 µM [7]: 3.48 h
half-life at 1 µM [8]: 1.78 h
EC50 ([2]; cho-k1): Not Active
Emax ([3]; time 2.5 hrs): inactive
Emax [4]: inactive
logD ([5]; read-out: logD): > 4
EC50 ([6]; cho-k1): Not Active

O=C(Nc1ccc(Br)cc1)NC1CCN(C2CCN(Cc3ccccc3)C2)C1=O (stereo in doubt; 17) [listing 2 of 2 here]
Kinetic_solubility ([1]; buffer): 210 µM
EC50 ([2]; read-out: EC50): 2.7 µM
logD [5]: 3.3
EC50 ([6]; read-out: EC50): 1.37 µM

CC(NC(=O)NC1CC(C)N(c2ccccc2)C1=O)c1ccncc1 (centres undefined)
half-life at 1 µM [7]: 8.42 h
half-life at 1 µM [8]: 2.52 h
EC50 ([2]; cho-k1): Not Active
Emax ([3]; time 2.5 hrs): inactive
Emax [4]: inactive
logD ([5]; read-out: logD): 2.8
EC50 ([6]; cho-k1): Not Active

CC(C)(C)OC(=O)N1CCC[C@H](N2CCC(NC(=O)Nc3ccc(Br)cc3)C2=O)C1 (stereo in doubt; 19) [listing 2 of 2 here]
solubility kinetic [1]: 71 µM (≈ 34.2 µg/mL)
EC50 ([2]; read-out: EC50): 0.13 µM
logD [5]: > 4
EC50 ([6]; read-out: EC50): 1.38 µM

O=C(Nc1ccc(Br)cc1)NC1CCN(C2CCN(Cc3ccccc3)C2)C1=O (stereo in doubt; 18)
Emax [3, 9]: 84%
Emax ([4]; filed as agonist): 99%

CCc1ccc(C(C)NC(=O)NC2CCN(c3cnn(C)c3)C2=O)cc1 (centres undefined)
EC50 ([2]; cho-k1): Not Active
Emax ([3]; time 2.5 hrs): inactive
Emax [4]: inactive
EC50 ([6]; cho-k1): Not Active

O=C(Nc1ccc(Br)cc1)NC1CCN(C2CCN(c3ncccn3)CC2)C1=O (centres undefined)
half-life at 1 µM [7]: 0.95 h
half-life at 1 µM [8]: 0.733 h
EC50 ([2]; read-out: EC50): 0.008 µM
Emax ([4]; filed as agonist): 96%
logD ([5]; read-out: logD): 3.9
EC50 ([6]; read-out: EC50): 0.385 µM

CC(C)(C)OC(=O)N1CCC[C@H](N2CCC(NC(=O)Nc3ccc(Br)cc3)C2=O)C1 (stereo in doubt; 20)
Emax [3, 9]: 73%
Emax ([4]; filed as agonist): 86%
